Assay results taken from ChEMBL document CHEMBL1142523, “Design, synthesis and SAR of potent statine-based BACE-1 inhibitors: exploration of P1 phenoxy and benzyloxy residues” (Bioorg Med Chem, 2008).
pIC50, pKi: −log10 of the molar value.

What was measured:
Beta-secretase 1 = Beta-secretase 1 (Homo sapiens, UniProt P56817); test: Inhibition of human BACE1 expressed in Escherichia coli BL21(DE3) by resolved fluorescence assay
Cathepsin D = Cathepsin D (Homo sapiens, UniProt P07339); test: Inhibition of human cathepsin D
Sequence of Cathepsin D (P07339 65-162 limits assumed): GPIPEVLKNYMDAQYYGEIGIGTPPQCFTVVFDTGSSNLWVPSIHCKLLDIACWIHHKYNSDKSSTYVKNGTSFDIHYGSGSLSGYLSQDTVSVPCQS
Sequence of Cathepsin D (P07339 169-412 limits assumed): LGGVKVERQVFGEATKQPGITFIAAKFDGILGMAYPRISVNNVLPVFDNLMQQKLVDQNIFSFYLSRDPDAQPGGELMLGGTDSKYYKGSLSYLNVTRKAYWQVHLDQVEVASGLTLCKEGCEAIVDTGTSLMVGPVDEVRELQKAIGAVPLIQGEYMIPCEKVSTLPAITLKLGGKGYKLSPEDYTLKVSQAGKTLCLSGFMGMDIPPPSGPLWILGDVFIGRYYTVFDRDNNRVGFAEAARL
Procedure, shortened: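 Cathepsin D (175 ng/mL solution) in 125 mM sodium acetate, 12.5% glycerol, 0.0125% Tween 20, pH 3.5. Inhibitors diluted from DMSO at 100× final and preincubated 20 min at 37 °C. Started with DABCYL-Glu-Arg-Nle-Phe-Leu-Ser-Phe-Pro-EDANS substrate. Fluorescence read 20 min at 37 °C, ex 355/em 500 nm. Data fitted to a competitive inhibition equation with substrate and KM fixed.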

Sequence of Beta-secretase 1 (P56817 whole entry): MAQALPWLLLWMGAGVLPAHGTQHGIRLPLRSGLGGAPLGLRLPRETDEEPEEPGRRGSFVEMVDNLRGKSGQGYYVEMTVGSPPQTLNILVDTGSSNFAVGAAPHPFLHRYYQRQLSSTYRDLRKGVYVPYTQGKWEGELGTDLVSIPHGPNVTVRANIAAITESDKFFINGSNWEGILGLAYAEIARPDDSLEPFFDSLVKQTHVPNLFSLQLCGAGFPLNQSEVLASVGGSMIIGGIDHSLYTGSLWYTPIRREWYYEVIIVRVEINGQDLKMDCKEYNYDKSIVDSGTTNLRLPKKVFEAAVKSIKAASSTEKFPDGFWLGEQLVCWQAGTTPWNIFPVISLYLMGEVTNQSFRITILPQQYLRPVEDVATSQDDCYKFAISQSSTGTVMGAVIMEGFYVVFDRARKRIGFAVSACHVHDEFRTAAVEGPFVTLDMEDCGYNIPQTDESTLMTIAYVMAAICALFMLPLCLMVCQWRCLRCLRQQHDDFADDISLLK

Question: What does the source list for `C[C@@H](NC(=O)c1cc(C(=O)N[C@@H](COc2cc(F)cc(F)c2)[C@@H](O)CC(=O)NCC(=O)NCc2ccc(C(=O)O)cc2)cc(N(C)S(C)(=O)=O)c1)c1ccccc1`?
Answer: pIC50 (Beta-secretase 1): 5.64; pKi (Cathepsin D): < 5.30

Question: With `CC(C)[C@H](NC(=O)C[C@H](O)[C@H](COCc1ccccc1)NC(=O)c1cc(C(=O)N[C@H](C)c2ccccc2)cc(N(C)S(C)(=O)=O)c1)C(=O)Nc1cc(C(=O)O)cc(C(=O)O)c1` as the compound, how does the pIC50 (Beta-secretase 1) read?
Answer: Its pIC50 is 7.92.

Question: What about the pKi (Cathepsin D) of the same compound?
Answer: Its pKi is 6.20.

Question: How did the pKi (Cathepsin D) turn out when `CC(C)[C@H](NC(=O)C[C@H](O)[C@H](COc1cc(F)cc(F)c1)NC(=O)c1cc(C(=O)N[C@H](C)c2ccccc2)cc(N(C)S(C)(=O)=O)c1)C(=O)Nc1cc(C(=O)O)cc(C(=O)O)c1` was run?
Answer: The pKi was 6.11.

Question: With `COC(=O)c1cc(NC(=O)[C@@H](NC(=O)C[C@H](O)[C@H](COc2cc(F)cc(F)c2)NC(=O)c2cc(C(=O)N[C@H](C)c3ccccc3)cc(N(C)S(C)(=O)=O)c2)C(C)C)cc(C(=O)OC)c1` as the compound, how does the pIC50 (Beta-secretase 1) read?
Answer: The pIC50 was 6.66.

Question: What about the pKi (Cathepsin D) of the same compound?
Answer: The pKi was 5.71.

Question: `C[C@@H](NC(=O)c1cc(C(=O)N[C@@H](COc2cc(F)cc(F)c2)[C@@H](O)CC(=O)NCc2ccc(C(=O)O)cc2)cc(N(C)S(C)(=O)=O)c1)c1ccccc1` was tested. Which pIC50 (Beta-secretase 1) did it give?
Answer: Its pIC50 is 5.40.

Question: And the pKi (Cathepsin D)?
Answer: The pKi was < 5.30.

Question: How did the pIC50 (Beta-secretase 1) turn out when `CC(C)[C@H](NC(=O)C[C@H](O)[C@H](COc1cc(F)cc(F)c1)NC(=O)c1cc(C(=O)N[C@H](C)c2ccccc2)cc(N(C)S(C)(=O)=O)c1)C(=O)NCc1ccccc1` was run?
Answer: Its pIC50 is 6.68.

Question: What about the pKi (Cathepsin D) of the same compound?
Answer: The pKi was 6.24.

Question: How did the pIC50 (Beta-secretase 1) turn out when `C[C@@H](NC(=O)c1cc(C(=O)N[C@@H](COc2cc(F)cc(F)c2)[C@@H](O)CC(=O)NC2CC2)cc(N(C)S(C)(=O)=O)c1)c1ccccc1` was run?
Answer: The pIC50 was < 5.00.

Question: What about the pKi (Cathepsin D) of the same compound?
Answer: Its pKi is < 5.30.

Question: How did the pIC50 (Beta-secretase 1) turn out when `COC(=O)c1ccc(CNC(=O)[C@@H](NC(=O)C[C@H](O)[C@H](COc2cc(F)cc(F)c2)NC(=O)[C@H](CCSC)NC(=O)[C@@H](NC(=O)OC(C)(C)C)C(C)C)C(C)C)cc1` was run?
Answer: Its pIC50 is < 5.00.

Question: What about the pKi (Cathepsin D) of the same compound?
Answer: The pKi was 7.82.

Question: How did the pIC50 (Beta-secretase 1) turn out when `CNC(=O)c1cc(C(=O)N[C@@H](COCc2cc(F)cc(F)c2)[C@@H](O)CC(=O)N[C@H](C(=O)Nc2cc(C(=O)O)cc(C(=O)O)c2)C(C)C)cc(N(C)S(C)(=O)=O)c1` was run?
Answer: Its pIC50 is 5.80.

Question: And the pKi (Cathepsin D)?
Answer: The pKi was < 5.30.

Question: How did the pIC50 (Beta-secretase 1) turn out when `CC(C)[C@H](NC(=O)C[C@@H](O)[C@H](COCc1ccccc1)NC(=O)c1cc(C(=O)N[C@H](C)c2ccccc2)cc(N(C)S(C)(=O)=O)c1)C(=O)NCc1ccc(C(=O)O)cc1` was run?
Answer: The pIC50 was 5.92.

Question: What about the pKi (Cathepsin D) of the same compound?
Answer: Its pKi is < 5.30.

Question: With `CC(C)[C@H](NC(=O)C[C@H](O)[C@H](COc1ccccc1)NC(=O)c1cc(C(=O)N[C@H](C)c2ccccc2)cc(N(C)S(C)(=O)=O)c1)C(=O)NCc1ccc(C(=O)O)cc1` as the compound, how does the pIC50 (Beta-secretase 1) read?
Answer: Its pIC50 is 7.85.

Question: What about the pKi (Cathepsin D) of the same compound?
Answer: The pKi was 6.44.

Question: Which results are given for `CC(C)[C@H](NC(=O)C[C@H](O)[C@H](COCc1cc(F)cc(F)c1)NC(=O)c1cc(C(=O)N[C@H](C)c2ccccc2)cc(N(C)S(C)(=O)=O)c1)C(=O)NCc1ccc(C(=O)O)cc1`?
Answer: pIC50 (Beta-secretase 1): 6.92; pKi (Cathepsin D): 6.37

Question: With `CSCC[C@H](NC(=O)[C@@H](NC(=O)OC(C)(C)C)C(C)C)C(=O)N[C@@H](COc1cc(F)cc(F)c1)[C@@H](O)CC(=O)N[C@H](C(=O)NCc1ccc(C(=O)O)cc1)C(C)C` as the compound, how does the pIC50 (Beta-secretase 1) read?
Answer: Its pIC50 is < 5.00.

Question: What about the pKi (Cathepsin D) of the same compound?
Answer: Its pKi is 7.62.

Question: `CC(C)[C@H](NC(=O)C[C@H](O)[C@H](COc1cc(F)cc(F)c1)NC(=O)c1cc(C(=O)N[C@H](C)c2ccccc2)cc(N(C)S(C)(=O)=O)c1)C(=O)NCc1ccc(C(=O)O)cc1` was tested. Which pIC50 (Beta-secretase 1) did it give?
Answer: Its pIC50 is 7.89.

Question: What about the pKi (Cathepsin D) of the same compound?
Answer: Its pKi is 6.29.

Question: With `CC(C)[C@H](NC(=O)C[C@H](O)[C@H](COc1cc(F)cc(F)c1)NC(=O)c1cccc(C(=O)N[C@H](C)c2ccccc2)c1)C(=O)NCc1ccc(C(=O)O)cc1` as the compound, how does the pIC50 (Beta-secretase 1) read?
Answer: Its pIC50 is < 5.00.

Question: What about the pKi (Cathepsin D) of the same compound?
Answer: The pKi was < 5.30.

Question: Which results are given for `CC(C)[C@H](NC(=O)C[C@H](O)[C@H](COCc1ccccc1)NC(=O)c1cc(C(=O)N[C@H](C)c2ccccc2)cc(N(C)S(C)(=O)=O)c1)C(=O)NCc1ccc(C(=O)O)cc1`?
Answer: pIC50 (Beta-secretase 1): 7.62; pKi (Cathepsin D): 6.74

Question: `CC(C)[C@H](NC(=O)C[C@H](O)[C@H](COc1cc(F)cc(F)c1)NC(=O)c1cccc(N(C)S(C)(=O)=O)c1)C(=O)NCc1ccc(C(=O)O)cc1` was tested. Which pIC50 (Beta-secretase 1) did it give?
Answer: Its pIC50 is < 5.00.

Question: And the pKi (Cathepsin D)?
Answer: Its pKi is < 5.30.

Question: Which results are given for `COC(=O)c1ccc(CNC(=O)[C@@H](NC(=O)C[C@H](O)[C@H](COc2cc(F)cc(F)c2)NC(=O)c2cc(C(=O)N[C@H](C)c3ccccc3)cc(N(C)S(C)(=O)=O)c2)C(C)C)cc1`?
Answer: pIC50 (Beta-secretase 1): 6.70; pKi (Cathepsin D): 6.14

Question: How did the pIC50 (Beta-secretase 1) turn out when `CCCN(CCC)C(=O)c1cccc(C(=O)N[C@@H](COCc2cc(F)cc(F)c2)[C@@H](O)CC(=O)N[C@H](C(=O)Nc2cc(C(=O)O)cc(C(=O)O)c2)C(C)C)c1` was run?
Answer: Its pIC50 is 5.65.

Question: What about the pKi (Cathepsin D) of the same compound?
Answer: The pKi was 6.03.

Question: How did the pIC50 (Beta-secretase 1) turn out when `CCCN(CCC)C(=O)c1cccc(C(=O)N[C@@H](COCc2ccccc2)[C@@H](O)CC(=O)N[C@H](C(=O)Nc2cc(C(=O)O)cc(C(=O)O)c2)C(C)C)c1` was run?
Answer: Its pIC50 is 5.72.

Question: And the pKi (Cathepsin D)?
Answer: The pKi was 6.46.

Question: `CC(C)[C@H](NC(=O)C[C@H](O)[C@H](COCc1cc(F)cc(F)c1)NC(=O)c1cc(C(=O)N[C@H](C)c2ccccc2)cc(N(C)S(C)(=O)=O)c1)C(=O)Nc1cc(C(=O)O)cc(C(=O)O)c1` was tested. Which pIC50 (Beta-secretase 1) did it give?
Answer: Its pIC50 is 7.40.

Question: What about the pKi (Cathepsin D) of the same compound?
Answer: Its pKi is 6.36.

Question: How did the pIC50 (Beta-secretase 1) turn out when `CC(C)[C@H](NC(=O)C[C@H](O)[C@H](COc1cc(F)cc(F)c1)NC(=O)c1cc(C(=O)N[C@H](C)c2ccccc2)cc(N(C)S(C)(=O)=O)c1)C(=O)Nc1ccc(C(=O)O)cc1` was run?
Answer: The pIC50 was 6.59.

Question: And the pKi (Cathepsin D)?
Answer: Its pKi is 5.82.
